Data as given in paper PMC7261373 (Journal of medicinal chemistry, 2019).

How the values were obtained:
MCF7:WS8 cells = test: DNA content assay, 2D growth inhibition of MCF7:WS8 cells; assay type: cell-based; conditions: for growth inhibition, result in words: MCF7:WS8, 2D culture
Method in brief: (§1)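 Cells were seeded at 5000/well in 96-well plates and treated with 0.01% (v/v) DMSO vehicle or serially diluted test compound. MCF7:WS8 cells were estrogen-stripped for 2 days beforehand (phenol red-free RPMI-1640, stripped FBS) and read on day 5. MCF7:5C cells, kept in phenol red-free RPMI-1640 with charcoal:dextran-stripped FBS, were read on day 7. Lysis was at −80 °C overnight, then Hoechst 33258 fluorescence was measured in TNE buffer. Data were normalized to vehicle and no cells, from ≥3 biological and analytical replicates.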

MCF7:5C cells = test: DNA content assay, 2D growth inhibition of MCF7:5C cells; assay type: cell-based; conditions: for growth inhibition, result in words: 2D culture
Method in brief: as §1

[1] = Preliminary PK screen, plasma and brain concentrations by LC-MS/MS; assay type: in vivo, C57BL/6 mice; conditions: for concentration in the brain: 0.5 and 2 h, 100 mg/kg oral
MCF7:TAM1 spheroids = test: Spheroid growth assay; assay type: cell-based; conditions: 10 nM, 14 days, ATP content
Method in brief: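 MCF7:TAM1 cells, maintained in phenol red-free stripped RPMI-1640 containing 1 μM of the selecting antiestrogen, were plated at 1000–1500 cells/well in ultra-low-attachment round-bottom plates. Spheroids grew untreated for 1–3 days. Half the medium was then replaced with 2× treatment medium, and 1× treatment was repeated every 2–3 days over 14 days; vehicle was 0.01% DMSO. Viability was read by CellTiter-Glo 3D luminescence, normalized to vehicle (1.0) and background (0.0). Three biological and analytical replicates were run, analysed by one-way ANOVA versus vehicle.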

ERα [2] = molecular target: T1, ERα (Homo sapiens, UniProt P03372); test: ER in-cell western; assay type: cell-based; conditions: MCF7:WS8, 24 h treatment
T1 sequence (P03372 1-595): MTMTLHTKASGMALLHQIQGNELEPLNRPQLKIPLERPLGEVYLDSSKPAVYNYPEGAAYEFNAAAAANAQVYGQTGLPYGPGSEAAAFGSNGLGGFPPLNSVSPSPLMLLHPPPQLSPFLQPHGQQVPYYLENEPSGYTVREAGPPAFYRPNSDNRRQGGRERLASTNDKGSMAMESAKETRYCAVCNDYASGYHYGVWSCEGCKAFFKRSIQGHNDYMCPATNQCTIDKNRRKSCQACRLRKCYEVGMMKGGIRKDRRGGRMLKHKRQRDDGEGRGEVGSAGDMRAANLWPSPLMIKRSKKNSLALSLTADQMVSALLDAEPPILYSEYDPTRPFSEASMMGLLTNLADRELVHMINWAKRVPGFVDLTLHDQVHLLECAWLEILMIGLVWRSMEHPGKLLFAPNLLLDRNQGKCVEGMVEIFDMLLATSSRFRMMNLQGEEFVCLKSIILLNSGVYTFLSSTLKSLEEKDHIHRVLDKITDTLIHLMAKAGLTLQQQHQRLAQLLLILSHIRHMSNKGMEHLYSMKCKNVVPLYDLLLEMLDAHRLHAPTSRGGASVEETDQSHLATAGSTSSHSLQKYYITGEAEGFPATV
Method in brief: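 MCF7:WS8 cells were stripped for 2 days (phenol red-free medium, stripped FBS), plated at 2.5 × 10^4 cells/well, grown 48 h, then treated 24 h. They were fixed and stained with anti-ERα (H10) by the in-cell western protocol. The IRDye 800CW signal was normalized to CellTag 700 stain.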

Full PK analysis of 37d = assay type: in vivo, CD-1 mice; conditions: CD-1, mouse, plasma, po, 50 mg/kg
Method in brief: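 Test compound was given orally at 50 mg/kg as a solution in water and 10% SBE-β-CD/PEG-400 (9:1 v/v). Plasma was sampled at 10 time points. Samples were diluted in 50% acetonitrile, with working standards serially diluted in 50% acetonitrile in water, and quantified by LC-MS/MS.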

[3] = test system: T47D:WT, T47D:TYS (Y537S) and T47D:TDG (D538G) cells; test: Spheroid growth assay; assay type: cell-based; conditions: 10 nM, 11 days treatment
ERα [4] = molecular target: T1, ERα; test: ER western assay with proteasomal inhibitor MG-132 in MCF7:WS8 cells; assay type: cell-based; conditions: MCF7:WS8, 10 nM, MG-132 1 μM, western blot
ERE-luciferase = assay type: cell-based; conditions: MCF7:WS8, in competition with 1 nM E2
Method in brief: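 MCF7:WS8 cells were grown 3 days in phenol red-free RPMI-1640 with stripped FBS, plated at 1 × 10^5 cells/well, and held 24 h. They were then co-transfected for 6 h (Lipofectamine 2000, Opti-MEM) with pERE-luciferase (three Xenopus vitellogenin A2 EREs driving firefly luciferase) and pRL-TK Renilla. Cells were treated with test compound plus 1 nM E2 for 18 h before dual-luciferase readout.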

C[C@]12CC[C@@H]3c4ccc(O)cc4C[C@@H](CCCCCCCCC[S+]([O-])CCCC(F)(F)C(F)(F)F)[C@H]3[C@@H]1CC[C@@H]2O (stereo partly drawn) [compound 2, fulvestrant, reference compound]
IC50 (MCF7:WS8 cells; MCF7:WS8, 96 h, read-out: pIC50, inhibition of cell growth (converted)): 0.631 to 1.58 nM | IC50 (MCF7:5C cells; 144 h, read-out: pIC50, inhibition of cell growth (converted)): 0.631 to 1.58 nM | concentration in the brain, in words ([1]; 30 min, s.c.): below the limit of quantification | inhibition of spheroid growth, in words (MCF7:TAM1 spheroids): greater efficacy

Cc1cc(F)cc(C)c1C(=O)c1sc2cc(O)ccc2c1Oc1ccc(OCCN2CC[C@H](CF)C2)cc1 [30n, (S)-(4-Fluoro-2,6-dimethylphenyl)(3-(4-(2-(3-(fluoromethyl)-pyrrolidin-1-yl)ethoxy)phenoxy)-6-hydroxybenzo[b]thiophen-2-yl)-methanone]
ERα degradation by ICW, result in words (ERα [2]): reduced efficacy

Cc1cc(F)cc(C)c1C(=O)c1sc2cc(O)ccc2c1Oc1ccc(OC2CN(CCCF)C2)cc1 [37d, (4-Fluoro-2,6-dimethylphenyl)(3-(4-((1-(3-fluoropropyl)azetidin-3-yl)oxy)phenoxy)-6-hydroxybenzo[b]thiophen-2-yl)methanone]
concentration in the brain [1]: exceeded 1 μM | half-life (Full PK analysis of 37d): 4.5 h | inhibition of spheroid growth, in words (MCF7:TAM1 spheroids): greater efficacy | efficacy in T47D spheroids, in words [3]: equally as effective as the SERDs, fulvestrant (2) and GDC-0927 (3b), and as the SERM 1b | proteasome dependence of ERα degradation, in words (ERα [4]): coadministration of a proteasome inhibitor blocked the actions

O=C(c1ccc(O)cc1)c1sc2cc(O)ccc2c1Oc1ccc(OCCN2CC(CF)C2)cc1 [30g, (3-(4-(2-(3-(Fluoromethyl)azetidin-1-yl)ethoxy)phenoxy)-6-hydroxybenzo[b]thiophen-2-yl)(4-hydroxyphenyl)methanone]
growth inhibition, result in words (MCF7:5C cells): lost efficacy

Cc1cc(F)cc(C)c1C(=O)c1sc2cc(O)ccc2c1Oc1ccc(OCCN2CC(CF)C2)cc1 [30f, (4-Fluoro-2,6-dimethylphenyl)(3-(4-(2-(3-(fluoromethyl)azetidin-1-yl)ethoxy)phenoxy)-6-hydroxybenzo[b]thiophen-2-yl)-methanone]
concentration in the brain [1]: 600 to 750 nM | inhibition of spheroid growth, in words (MCF7:TAM1 spheroids): greater efficacy

Cc1ccccc1C(=O)c1sc2cc(O)ccc2c1Oc1ccc(OCCN2CC[C@@H](CF)C2)cc1 [30l, (R)-(3-(4-(2-(3-(Fluoromethyl)pyrrolidin-1-yl)ethoxy)phenoxy)-6-hydroxybenzo[b]thiophen-2-yl)(o-tolyl)methanone]
growth inhibition, result in words (MCF7:WS8 cells): superior potency and efficacy to 2 | growth inhibition, result in words (MCF7:5C cells): superior potency and efficacy to 2

Cc1cc(F)cc(C)c1C(=O)c1sc2cc(O)ccc2c1Oc1ccc(OC2CN(C3CC3)C2)cc1 [37f, (3-(4-((1-Cyclopropylazetidin-3-yl)oxy)phenoxy)-6-hydroxybenzo[b]thiophen-2-yl)(4-fluoro-2,6-dimethylphenyl)-methanone]
growth inhibition, result in words (MCF7:WS8 cells): potent and effective | growth inhibition, result in words (MCF7:5C cells): loss of efficacy | ERα degradation by ICW, result in words (ERα [2]): low efficacy | antagonism of ERE-luciferase induction by E2, potency in words (ERE-luciferase): lower potency

Cc1cc(F)cc(C)c1C(=O)c1sc2cc(O)ccc2c1Oc1ccc(OCCN2CC[C@@H](CF)C2)cc1 [30m, (R)-(4-Fluoro-2,6-dimethylphenyl)(3-(4-(2-(3-(fluoromethyl)-pyrrolidin-1-yl)ethoxy)phenoxy)-6-hydroxybenzo[b]thiophen-2-yl)-methanone]
antagonism of ERE-luciferase induction by E2, potency in words (ERE-luciferase): lower potency

O=C(c1ccc(OCCN2CCCCC2)cc1)c1c(-c2ccc(O)cc2)sc2cc(O)ccc12 [compound 6, raloxifene, reference compound]
growth inhibition, result in words (MCF7:5C cells): cross-resistant

Cc1ccccc1C(=O)c1sc2cc(O)ccc2c1Oc1ccc(OCCN2CCC2)cc1 [30a, (3-(4-(2-(Azetidin-1-yl)ethoxy)phenoxy)-6-hydroxybenzo[b]-thiophen-2-yl)(o-tolyl)methanone]
growth inhibition, result in words (MCF7:5C cells): significantly reduced efficacy | ERα degradation by ICW, result in words (ERα [2]): reduced efficacy

Cc1ccccc1C(=O)c1sc2cc(O)ccc2c1Oc1ccc(OCCN2CCCCC2)cc1 [30o, (6-Hydroxy-3-(4-(2-(piperidin-1-yl)ethoxy)phenoxy)benzo[b]-thiophen-2-yl)(o-tolyl) Methanone]
growth inhibition, result in words (MCF7:5C cells): did not inhibit growth | ERα degradation by ICW, result in words (ERα [2]): did not induce ER degradation

Cc1cc(O)ccc1C(=O)c1sc2cc(O)ccc2c1Oc1ccc(OCCN2CC(CF)C2)cc1 [30h, (3-(4-(2-(3-(Fluoromethyl)azetidin-1-yl)ethoxy)phenoxy)-6-hydroxybenzo[b]thiophen-2-yl)(4-hydroxy-2-methylphenyl)-methanone]
ERα degradation by ICW, result in words (ERα [2]): reduced efficacy | antagonism of ERE-luciferase induction by E2, potency in words (ERE-luciferase): lower potency
